Sampled rows, rich in hits. Any-hit rate of the full collection: about 4.8%.
Mdm2 MdmX PPI = inhibitors of human Mdm2-MdmX association, primary screen, cell-based, luminescence, split luciferase, SaOS-2, uHTS. inhibition, % at 8 µM. Protein Mdm4 (Homo sapiens) + E3 ubiquitin-protein ligase Mdm2 (Homo sapiens), …. SaOS-2 split-luciferase Mdm2/MdmX complementation. actives 3% (n = 330,000);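 active = inhibition of at least 50% at 8 µM in the primary screen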
Target sequence (O15151 whole entry, looked up): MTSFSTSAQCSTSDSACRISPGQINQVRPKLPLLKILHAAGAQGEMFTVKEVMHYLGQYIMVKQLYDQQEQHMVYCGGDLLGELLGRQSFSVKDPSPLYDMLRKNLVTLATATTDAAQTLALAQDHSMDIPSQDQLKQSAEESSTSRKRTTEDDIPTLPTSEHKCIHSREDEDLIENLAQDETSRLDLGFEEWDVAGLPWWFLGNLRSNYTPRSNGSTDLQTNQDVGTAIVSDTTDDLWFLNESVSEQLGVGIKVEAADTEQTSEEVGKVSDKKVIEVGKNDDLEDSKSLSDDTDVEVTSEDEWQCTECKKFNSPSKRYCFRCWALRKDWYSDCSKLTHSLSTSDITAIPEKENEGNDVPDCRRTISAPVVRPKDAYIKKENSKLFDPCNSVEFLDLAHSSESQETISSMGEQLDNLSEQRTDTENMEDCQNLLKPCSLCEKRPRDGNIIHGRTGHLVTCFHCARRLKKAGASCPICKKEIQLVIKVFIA
Target sequence (Q00987 whole entry, looked up): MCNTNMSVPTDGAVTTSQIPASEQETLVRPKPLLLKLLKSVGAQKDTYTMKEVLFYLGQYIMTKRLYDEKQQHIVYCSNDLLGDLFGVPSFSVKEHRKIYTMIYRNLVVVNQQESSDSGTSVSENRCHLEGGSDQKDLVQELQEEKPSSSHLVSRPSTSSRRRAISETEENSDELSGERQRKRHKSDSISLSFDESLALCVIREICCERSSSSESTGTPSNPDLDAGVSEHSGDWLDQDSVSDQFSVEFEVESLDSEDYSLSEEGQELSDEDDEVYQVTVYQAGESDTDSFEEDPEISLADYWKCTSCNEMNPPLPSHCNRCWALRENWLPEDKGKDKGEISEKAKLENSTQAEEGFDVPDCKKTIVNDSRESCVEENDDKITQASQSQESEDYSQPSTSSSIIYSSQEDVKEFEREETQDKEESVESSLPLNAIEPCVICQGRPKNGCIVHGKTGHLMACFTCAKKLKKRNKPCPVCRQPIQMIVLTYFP
UPR CHOP act = activators of apoptotic CHOP UPR arm, primary screen, cell-based, CHO-CHOP luciferase reporter, luminescence, uHTS; UPR activation; percent of tunicamycin response over DMSO baseline; activation, % at 10 µM; actives 0.34% (n = 330,000);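 active = at 10 µM dose, activation of 40% or more, normalized to positive control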;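 also: 100% = tunicamycin at 10 µg/mL and 0% = DMSO alone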
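System: CHO CHOP reporter cells. Amount: 500 cells per well. Buffer or medium: F12 medium, 10% FBS. Compound dosing: one dose, 10 µM in 0.5% DMSO. Incubation: 6 h compound exposure at 37 °C after overnight seeding. Technique: Steady-Glo luciferase luminescence. Benchmarks: tunicamycin and DMSO controls.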
XBP1 UPR activ = activators of adaptive XBP1 UPR arm, primary screen, cell-based, CHO-XBP1 luciferase reporter, luminescence, uHTS | IRE1-XBP1 UPR activation; percent of tunicamycin response, DMSO as zero | activation, % at 20 µM | actives 0.33% (n = 330,000) | AID 463104, 2010;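 active = versus positive control, 20 µM dose yields 30% or more activation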;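 also: 100% = tunicamycin at 10 µg/mL and 0% = DMSO only wells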
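Material: CHO cell line with stable XBP1 luciferase reporter; buffer or medium: F12 medium containing 10% fetal bovine serum; compound: single point, 20 µM final compound, 1% DMSO; incubation: 6 h treatment, 37 °C; measured by: glow luminescence from Steady-Glo reagent; evaluation: activation, % of tunicamycin; control set: tunicamycin high, DMSO low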
Beta apoptosis = inhibitors of cytokine-induced beta cell apoptosis, primary screen, luminescence | INS-1E cytokine-induced death, ATP luminescence, 48 h; percent of positive-control rescue, neutral wells zero | protection from apoptosis, % (concentration not given with the values) | actives 0.8% (n = 300,000);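 active = Every replicate reaches about 75%, or at least half do and their mean reaches it too, limit read from the data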;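 also: 0% = cytokine-treated negative control wells and 100% = positive control rescue; higher means more ATP so stronger rescue from cytokine killing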
SKKanGAS inh = S. pyogenes SKKanGAS growth inhibitors in kanamycin, primary screen, streptokinase expression inhibitor project, SKKanGAS strain, BacTiter-Glo luminescence | 6 h | actives 1.3% (n = 300,000) | AID 1662, 2009 | inhibition, % at 7.5 µM;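 active = mean replicate score, as percent of positive control median, at least 50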;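 also: strain carries kanamycin resistance gene driven by streptokinase promoter and grows in 40 µg/ml kanamycin; loss of luminescence reflects streptokinase promoter inhibition or plain growth inhibition; 0% = median of DMSO wells and 100% = positive control at its reference dose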
CSC inhib = cancer stem cell viability inhibitors, primary screen, luminescence. cancer stem cell-like cells viability. inhibition, % at 7.5 µM. actives 1.1% (n = 300,000). AID 2717, 2010; in the data active = inhibition above about 75%; tested in HMLE shEcad cells
Mdm2 MdmX conf = Mdm2-MdmX complex disruptors, retested hits, confirmation, luminescence, single concentration; shares compounds with Mdm2 MdmX PPI; Mdm2-MdmX binding, luminescent assay; inhibition, % at 8 µM; actives 55% (n = 10,000); in the data active = inhibition above about 40%
Full FLuc ctr = full-length luciferase signal inhibition, confirmation, counter-screen for Mdm2/MdmX interaction inhibitor project, cell-based, single concentration, SaOS-2. SaOS-2 full-length luciferase counterscreen, luminescence. AID 504607, 2011. actives 77% (n = 6,200). shares compounds with Mdm2 MdmX PPI. inhibition, % at 8 µM;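 active = mean inhibition at 8 µM reaching about 37%, which flags the compound as non-specific, limit read from the data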;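 also: p53-null SaOS-2 cells with luciferase driven by a doxycycline-inducible promoter; compound on cells about two nights before reading with doxycycline added after day one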
An asterisk follows results filed as active; ? = inconclusive; · = no result shown.

SMILES | Mdm2 MdmX PPI | UPR CHOP act | XBP1 UPR activ | Beta apoptosis | SKKanGAS inh | CSC inhib | Mdm2 MdmX conf | Full FLuc ctr
COC(=O)c1ccc(C(=O)NC2CCCc3c2cnn3-c2ccc(C)c(C)c2)cc1 (stereo unspecified) | 60* | -1 | -3 | 12 | 11 | -23 | 72* | 59*
CCN(CC)S(=O)(=O)c1cc([N+](=O)[O-])ccc1NNC(=O)Nc1ccc(Cl)c(Cl)c1 | 91* | 13 | 9 | 113* | 48 | -24 | 93* | 52*
O=S(=O)(c1ccccc1)N1CCN(c2ccnc3cc(Cl)ccc23)CC1 | 30 | -2 | 1 | 33 | 3 | 5 | · | ·
CCOc1ccccc1NC(=O)CSc1nc2nc(-c3cccs3)cc(C(F)(F)F)c2c(=O)[nH]1 | 4 | 1 | 1 | 1 | 30 | 54 | · | ·
O=C1CC(c2cc(Br)ccc2F)c2cc3c(cc2N1)CCC3 (stereo unspecified) | 66* | 0 | 11 | 40 | -4 | 82* | 56* | 95*
CC(C)[C@@H]1CC[C@@H](C)C[C@H]1OC(=O)C[n+]1cc(-c2ccc(Cl)cc2)n2c1CCCCC2 | 78* | -1 | 5 | 1 | 22 | 22 | 73* | 29
CCN(CC(=O)Nc1ccc(S(=O)(=O)N2CCCC2)cc1)CC(=O)Nc1ccccc1C(F)(F)F | 28 | 1 | -2 | 16 | · | 15 | · | ·
COc1cccc(O)c1CN1CCC(C(=O)Nc2ccc(-c3cccc(C)c3)cc2)CC1 | 81* | 2 | -1 | · | 32 | 101* | 40* | 90*
CCCOc1ccc(N2C(=O)CC(SC(=N)N3N=C(c4ccccc4)CC3c3ccccc3)C2=O)cc1 (stereo unspecified) | 60* | 5 | 4 | 29 | 25 | -9 | 40 | 77*
COc1ccc(N2C(=O)CC(c3cc(OC)c(OC)c(OC)c3)CC2=O)cc1 | 12 | 3 | -4 | -1 | -1 | 3 | · | ·
COc1ccc(C2/C=C\CN(C(=O)Nc3ccccc3)CC(=O)N2Cc2ccc(F)cc2)cc1 (stereo unspecified) | 8 | 0 | -2 | -1 | 2 | -3 | · | ·
Cn1nc(-c2ccc(N3CCOCC3)c(NS(=O)(=O)c3ccc(Cl)cc3)c2)c2ccccc2c1=O | 67* | 2 | 16 | 6 | · | 47 | 36 | 38*
CCCOc1ccc(/C=N/Nc2cc(N3CCOCC3)ncn2)c(O)c1 | 73* | -3 | 1 | 91* | -10 | 98* | 81* | 24
O=C(C1CCN(Cc2ccc(Cl)cc2)CC1)N1CCN(C(c2ccccc2)c2ccccc2)CC1 | 56* | 1 | -3 | 33 | 11 | 64 | 25 | ·
COc1cc(NC(=O)C2=C(N3CCOCC3)/C(=C\c3ccc(N(C)C)cc3)CCC2)cc(OC)c1OC | 60* | 3 | 13 | 17 | 6 | 87* | 47* | 87*
Nc1n[nH]c(C2CC2)c1N=Nc1ccc(Cl)cc1 | 34 | 2 | 4 | -13 | -4 | 17 | · | ·
Cc1c(CCOC(=O)C2C3CC4CC(C3)CC2C4)sc[n+]1CC(=O)c1ccc(Br)cc1 (stereo unspecified) | 67* | 2 | 8 | 52 | 50* | 108* | 16 | ·
O=[N+]([O-])c1ccc2nc(-[n+]3c(-c4ccccc4)cc(-c4ccccc4)cc3-c3ccccc3)[nH]c2c1 | 81* | 1 | -2 | 45 | 1 | 31 | 62* | 57*
CC(C)N1CCc2c(sc(NC(=O)c3cc(-c4cccs4)nc4ccccc34)c2C(N)=O)C1 | 73* | 4 | -1 | 25 | 19 | ? | 33 | ·
CC(=O)n1cc(N(C(=O)CCl)c2ccc(C)cc2)c2ccccc21 | 99* | 10 | -6 | -12 | -5 | 18 | 100* | 52*
Cc1cc(CN2CCC(n3nccc3NC(=O)c3ccccc3Cl)CC2)cc(C)c1O | -7 | 1 | -2 | -1 | -10 | -10 | · | ·
CC1CCCCN1CCNC(=O)c1ccc2c(=O)n(CCc3ccccc3)c(=O)[nH]c2c1 (stereo unspecified) | 45 | 3 | 0 | -8 | 0 | 11 | · | ·
COc1ccccc1/C=C/C=C1\Oc2c(ccc(O)c2CN(C)C)C1=O | 61* | 6 | -1 | -9 | 3 | 1 | 43* | 44*
COc1ccc2[nH]c3c(=O)n(N)c(=O)[nH]c3c2c1 | 0 | 0 | -5 | 4 | -6 | 3 | · | ·
CN(C)C(CNC(=O)c1c(F)cccc1Cl)c1ccco1 (stereo unspecified) | -4 | 0 | -3 | -1 | -3 | -11 | · | ·
SMILES | Mdm2 MdmX PPI | UPR CHOP act | XBP1 UPR activ | Beta apoptosis | SKKanGAS inh | CSC inhib | Mdm2 MdmX conf | Full FLuc ctr
O=C(CCCN1C(=O)/C(=C/c2cccc(Br)c2)SC1=S)Nc1ccccn1 | 69* | -1 | -1 | -21 | 28 | 44 | 84* | 31
O=C(COc1ccc2c3c(c(=O)oc2c1)CCCC3)NCc1ccccn1 | -5 | -1 | -1 | -5 | -13 | -12 | · | ·
O=C(Nc1nnc(SCc2ccc(F)cc2)s1)c1ccccn1 | 82* | 20 | 15 | · | 63* | · | 69* | 41*
Cc1ccccc1NC(=O)CN1C(=O)NC2(CCc3ccccc32)C1=O (stereo unspecified) | 3 | -1 | -1 | -1 | · | -16 | · | ·
CS(=O)(=O)c1ccccc1C(=O)Nc1cccc2ncccc12 | 5 | -1 | 1 | 1 | -5 | -2 | · | ·
O=C(N/N=C/c1ccc(Cl)cc1Cl)c1cccc(N2CCCC2=O)c1 | 4 | 2 | 0 | 6 | -8 | 4 | · | ·
O=C(NCCC1=CCCCC1)c1cc(S(=O)(=O)N2CCOCC2)ccc1F | 26 | 1 | -4 | -1 | -1 | -16 | · | ·
COc1ccc(/C=N/Nc2nnc(Cc3ccc(OC)c(OC)c3)c(=O)[nH]2)cc1OC | 13 | -1 | 2 | -2 | 0 | -9 | · | ·
COc1cc(Cn2c(-c3nonc3N)nc3ccccc32)ccc1C | 55* | -2 | 10 | 13 | 13 | 59 | 62* | 46*
COc1ccc(/C=N/Nc2cc(C)nc3c(C)cccc23)cc1 | 97* | 8 | 23 | 47 | 15 | 27 | 56* | 77*
CN(CC(=O)Nc1cccc(F)c1)C(=O)CC1CC2CCC1C2 (stereo unspecified) | 20 | 2 | -3 | 2 | 5 | 4 | · | ·
CC(C)c1onc(C(=O)Nc2ccc3c(c2)OCO3)c1[N+](=O)[O-] | 19 | 5 | -1 | 8 | 0 | 5 | · | ·
COc1ccc(-c2ccc(F)cc2)cc1[C@H]1[C@H]2C=CC[C@@H](C)[C@@H]2C(=O)N1Cc1ccccc1 | 61* | -1 | 0 | -6 | 32 | -6 | 44* | 50*
COc1cccc(CN2CCNC(=O)C2CC(=O)N2CCCCO2)c1OC (stereo unspecified) | -4 | -1 | 0 | -7 | -3 | · | · | ·
